Consider 27 compounds from ChEMBL document CHEMBL3124859, “Novel Peptidomimetic Hepatitis C Virus NS3/4A Protease Inhibitors Spanning the P2-P1' Region” (ACS Med Chem Lett, 2014).

A short description of data set [1]: Inhibition of Hepatitis C virus genotype 1a full length NS3/2K-NS4A protease using Ac-DED(Edans)EEAbupsi[COO]ASK(Dabcyl)-NH2 as substrate incubated for 10 mins prior to substrate addition by FRET analysis. The arrangement: species or system Hepatitis C virus subtype 1a.
The nature of data set [2]: Half life in human liver microsomes at 1 uM after 5 mins by LC/MS/MS analysis. In general terms: Liver microsomes are vesicles of endoplasmic reticulum, rich in cytochrome P450 enzymes.
The nature of the next data set: in vitro. The settings on record: human.
Data set [3] is described as follows: Apparent permeability from apical to basolateral side of human Caco2 cells at 10 uM. The settings on record: Caco-2. A general note: Caco-2 monolayers are a common model of the intestinal barrier.
Data set [4] is described as follows: Cytotoxicity against human HuH7 cells. The class given is cell-based, Huh-7.
Another data set deals with Hepatitis C virus. The data set can be described thus: Antiviral activity against Hepatitis C virus genotype 1b infected in human HuH7 cells by subgenomic replicon-based luciferase assay. The class given is functional, organism-based, Hepacivirus hominis. The settings on record: Huh-7. In a few lines:
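Huh-7 replicon cell line carrying a subgenomic HCV genotype 1b RNA replicon with a firefly luciferase reporter; replicon inhibition read by luciferase signal and reported as EC50.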

Data set [5] deals with NS3 protease (Hepacivirus C, UniProt C1KIQ2, R155K). The experiment in a line: Inhibition of Hepatitis C virus genotype 1a full length NS3/2K-NS4A protease R155K mutant using Ac-DED(Edans)EEAbupsi[COO]ASK(Dabcyl)-NH2 as substrate incubated for 10 mins prior to substrate addition by FRET analysis. The arrangement: species or system Hepatitis C virus subtype 1a. In a few lines: (§1)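 Ki (nM ± SD) determined against each resistant NS3/4A protease variant. A vitality value was calculated for each variant as V = [Ki × (kcat/Km)]variant / [Ki × (kcat/Km)]wild-type, normalising for the effect of the substitution on catalytic efficiency.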

The target of data set [6] is NS3 protease (Hepacivirus C, UniProt C1KIQ2, D168V). The experiment in a line: Inhibition of Hepatitis C virus genotype 1a full length NS3/2K-NS4A protease D168V mutant using Ac-DED(Edans)EEAbupsi[COO]ASK(Dabcyl)-NH2 as substrate incubated for 10 mins prior to substrate addition by FRET analysis. The arrangement: species or system Hepatitis C virus subtype 1a. Summed up: as §1

Data set [7] deals with NS3 protease (Hepacivirus C, UniProt C1KIQ2, A156T). The experiment in a line: Inhibition of Hepatitis C virus genotype 1a full length NS3/2K-NS4A protease A156T mutant using Ac-DED(Edans)EEAbupsi[COO]ASK(Dabcyl)-NH2 as substrate incubated for 10 mins prior to substrate addition by FRET analysis. Also on record: species or system Hepatitis C virus subtype 1a. Summed up:
as §1

Data set [8] can be described thus: Solubility of the compound in phosphate buffered saline at pH 7.4 after 1 hr by LC-MS/MS analysis.

In brackets after ≈: the same amount, converted by molar mass. Bounds are passed on as bounds.

Sequence of NS3 protease (Hepacivirus C, UniProt C1KIQ2, R155K) (C1KIQ2 entry or part of it R155K): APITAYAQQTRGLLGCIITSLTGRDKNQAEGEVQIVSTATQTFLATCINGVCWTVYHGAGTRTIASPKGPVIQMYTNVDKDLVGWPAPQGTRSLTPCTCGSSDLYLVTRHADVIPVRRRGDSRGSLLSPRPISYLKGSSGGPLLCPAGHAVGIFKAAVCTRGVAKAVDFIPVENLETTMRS
Sequence of NS3 protease (Hepacivirus C, UniProt C1KIQ2, A156T) (C1KIQ2 entry or part of it A156T): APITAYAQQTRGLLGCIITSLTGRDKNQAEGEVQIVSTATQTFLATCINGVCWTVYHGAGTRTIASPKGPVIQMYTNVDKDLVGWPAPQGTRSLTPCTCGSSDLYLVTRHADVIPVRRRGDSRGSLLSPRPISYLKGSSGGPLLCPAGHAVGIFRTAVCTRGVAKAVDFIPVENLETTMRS
Sequence of NS3 protease (Hepacivirus C, UniProt C1KIQ2, D168V) (C1KIQ2 entry or part of it D168V): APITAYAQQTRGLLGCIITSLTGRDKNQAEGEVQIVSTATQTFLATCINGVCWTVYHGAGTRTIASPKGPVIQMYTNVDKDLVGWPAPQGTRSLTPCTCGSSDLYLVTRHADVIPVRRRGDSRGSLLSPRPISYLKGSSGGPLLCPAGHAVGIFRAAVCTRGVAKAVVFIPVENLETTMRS

In [1], `C=CCCCS(=O)(=O)NC(=O)c1cccc(NC(=O)[C@@H](NC(=O)[C@@H](NC(=O)OC(C)(C)C)C(C)(C)C)c2ccc(Oc3cc(OC)nc(-c4ccccc4)n3)c(C=C)c2)c1` registered an inhibitory constant (Ki) of 88 nM.
On the same count and under the same terms, next, `C=Cc1cc(C(NC(=O)OC2CCCC2)C(=O)Nc2ccc(C(=O)NS(=O)(=O)c3ccc(C(F)(F)F)cc3)cc2)ccc1Oc1cc(OC)nc(-c2ccccc2)n1` (configuration not stated): 55 nM; `C=CCCCS(=O)(=O)NC(=O)c1cccc(NC(=O)C(NC(=O)OC2CCCC2)c2ccc(Oc3cc(OC)nc(-c4ccccc4)n3)c(C=C)c2)c1` (configuration not stated): 130 nM; `C=CCCCS(=O)(=O)NC(=O)c1cccc(NC(=O)C(NC(=O)OC(C)(C)C)c2ccc(Oc3cc(OC)nc(-c4ccccc4)n3)c(C=C)c2)c1` (configuration not stated): 210 nM.
Same read-out and setting: next, `CCC[C@H](NC(=O)[C@@H]1[C@H]2CCC[C@H]2CN1C(=O)[C@@H](NC(=O)[C@@H](NC(=O)c1cnccn1)C1CCCCC1)C(C)(C)C)C(=O)C(=O)NC1CC1`: 40 nM; `C=Cc1cc(C(NC(=O)N2CCOCC2)C(=O)Nc2cccc(C(=O)NS(=O)(=O)c3ccc(C(F)(F)F)cc3)c2)ccc1Oc1cc(OC)nc(-c2ccccc2)n1` (configuration not stated): 590 nM.
With `C=CCCCS(=O)(=O)NC(=O)c1cccc(NC(=O)[C@H](NC(=O)[C@@H](NC(=O)OC(C)(C)C)C(C)(C)C)c2ccc(Oc3cc(OC)nc(-c4ccccc4)n3)c(C=C)c2)c1`, the inhibitory constant (Ki) in data set [1] worked out at 100 nM.
In turn, `C=Cc1cc(C(NC(=O)OC2CCCC2)C(=O)Nc2cccc(C(=O)NS(=O)(=O)c3ccc(C(F)(F)F)cc3)c2)ccc1Oc1cc(OC)nc(-c2ccccc2)n1` (configuration not stated) yielded a Ki in data set [1] of 72 nM. The Ki values of the last two compounds are within 1.5-fold of each other.
For the compound `C=Cc1cc(C(NC(=O)NC(C)(C)C)C(=O)Nc2cccc(C(=O)NS(=O)(=O)c3ccc(C(F)(F)F)cc3)c2)ccc1Oc1cc(OC)nc(-c2ccccc2)n1` (configuration not stated), the half-life at 5 min, 1 µM in data set [2] (liver microsomes) came to 3.23 h. In data set [1], this compound yielded an inhibition constant (Ki) of 140 nM. The compound also displayed an intrinsic metabolic clearance (microsomal CLint) at 5 min, 1 µM in “in vitro” (liver microsomes) of 7 µL/min/mg.
Turning to `C=CCCCS(=O)(=O)NC(=O)c1ccc(NC(=O)[C@@H](NC(=O)[C@@H](NC(=O)OC(C)(C)C)C(C)(C)C)c2ccc(Oc3cc(OC)nc(-c4ccccc4)n3)c(C=C)c2)cc1`, in [1], the affinity, expressed as Ki, was 96 nM.
On the same count and under the same terms, next, `C=Cc1cc([C@@H](NC(=O)[C@@H](NC(=O)OC(C)(C)C)C(C)(C)C)C(=O)Nc2ccc(C(=O)NS(=O)(=O)c3ccc(C(F)(F)F)cc3)cc2)ccc1Oc1cc(OC)nc(-c2ccccc2)n1`: 30 nM; `C=Cc1cc(C(NC(C)=O)C(=O)Nc2cccc(C(=O)NS(=O)(=O)c3ccc(C(F)(F)F)cc3)c2)ccc1Oc1cc(OC)nc(-c2ccccc2)n1` (configuration not stated): 700 nM.
For `C=Cc1cc(C(NC(=O)OC(C)(C)C)C(=O)Nc2ccc(C(=O)NS(=O)(=O)c3ccc(C(F)(F)F)cc3)cc2)ccc1Oc1cc(OC)nc(-c2ccccc2)n1` (configuration not stated), the half-life at 5 min, 1 µM in [2] (liver microsomes) worked out at 0.917 h. For the same compound, in data set [1], affinity was put at a Ki of 46 nM. In addition, the intrinsic metabolic clearance (microsomal CLint) at 5 min, 1 µM in the data set “in vitro” (liver microsomes) was found to be 25 µL/min/mg.
On to `C=CCCCS(=O)(=O)NC(=O)c1ccccc1NC(=O)[C@H](NC(=O)[C@@H](NC(=O)OC(C)(C)C)C(C)(C)C)c1ccc(Oc2cc(OC)nc(-c3ccccc3)n2)c(C=C)c1`, for which, in data set [1], the Ki was found to be 33 nM.
In data set [2] (liver microsomes), `C=Cc1cc(C(NC(=O)OC(C)(C)C)C(=O)Nc2cccc(C(=O)NS(=O)(=O)c3ccc(C(F)(F)F)cc3)c2)ccc1Oc1cc(OC)nc(-c2ccccc2)n1` (configuration not stated) registered a half-life at 5 min, 1 µM of 1.95 h. The apical-to-basolateral permeability (Papp A→B) at 10 µM in data set [3] turned out to be 1 ×10⁻⁶ cm/s. Also, the CC50 in data set [4] was at least 50000 nM. The concentration giving a half-maximal response (EC50) with Hepatitis C virus worked out at 27500 nM. For the same compound, the Ki on NS3 protease [5] is 580 nM; at NS3 protease [6], 180 nM; at NS3 protease [7], 110 nM; in data set [1] it was 58 nM. Also, the microsomal CLint at 5 min, 1 µM in the data set “in vitro” (liver microsomes) is 12 µL/min/mg.
Compound `C=CCCCS(=O)(=O)NC(=O)c1ccc(NC(=O)C(NC(=O)OC(C)(C)C)c2ccc(Oc3cc(OC)nc(-c4ccccc4)n3)c(C=C)c2)cc1` (configuration not stated) showed a Ki in [1] of 220 nM.
With `C=Cc1cc([C@H](NC(=O)[C@@H](NC(=O)OC(C)(C)C)C(C)(C)C)C(=O)Nc2ccccc2C(=O)NS(=O)(=O)c2ccc(C(F)(F)F)cc2)ccc1Oc1cc(OC)nc(-c2ccccc2)n1`, in [1], the Ki was 45 nM.
Compound `C=CCCCS(=O)(=O)NC(=O)c1ccccc1NC(=O)[C@@H](NC(=O)OC(C)(C)C)c1ccc(Oc2cc(OC)nc(-c3ccccc3)n2)c(C=C)c1` had a half-life at 5 min, 1 µM in [2] (microsomes) of 0.35 h. For the same compound, the Papp A→B at 10 µM in data set [3] worked out at 1 ×10⁻⁶ cm/s. Moreover, in data set [8], the concentration in solution (solubility at 1 h) came to 101 µM (≈ 73.5 µg/mL). The compound also displayed a Ki in [1] of 190 nM. Further, the microsomal CLint at 5 min, 1 µM in the data set “in vitro” (microsomes) came to 66 µL/min/mg.
In the case of `COc1ccc2c(O[C@@H]3C[C@H]4C(=O)N[C@]5(C(=O)O)C[C@H]5/C=C\CCCCC[C@H](NC(=O)OC5CCCC5)C(=O)N4C3)cc(-c3csc(NC(C)C)n3)nc2c1`, the Ki in [1] is 300 nM. This counts as sub-micromolar.
On the same count and under the same terms, the result for `C=Cc1cc(C(NC(=O)c2cccnc2)C(=O)Nc2cccc(C(=O)NS(=O)(=O)c3ccc(C(F)(F)F)cc3)c2)ccc1Oc1cc(OC)nc(-c2ccccc2)n1` (configuration not stated) reads 240 nM.
On the same count and under the same terms, next, `C=Cc1cc(C(N)C(=O)Nc2cccc(C(=O)NS(=O)(=O)c3ccc(C(F)(F)F)cc3)c2)ccc1Oc1cc(OC)nc(-c2ccccc2)n1` (configuration not stated): 1200 nM.
Same read-out and setting: next, `C=CCCCS(=O)(=O)NC(=O)c1ccc(NC(=O)[C@H](NC(=O)[C@@H](NC(=O)OC(C)(C)C)C(C)(C)C)c2ccc(Oc3cc(OC)nc(-c4ccccc4)n3)c(C=C)c2)cc1`: 110 nM.
Regarding `C=Cc1cc([C@H](NC(=O)[C@@H](NC(=O)OC(C)(C)C)C(C)(C)C)C(=O)Nc2ccc(C(=O)NS(=O)(=O)c3ccc(C(F)(F)F)cc3)cc2)ccc1Oc1cc(OC)nc(-c2ccccc2)n1`, the Ki in data set [1] is 30 nM.
With `C=Cc1cc([C@H](NC(=O)[C@@H](NC(=O)OC(C)(C)C)C(C)(C)C)C(=O)Nc2cccc(C(=O)NS(=O)(=O)c3ccc(C(F)(F)F)cc3)c2)ccc1Oc1cc(OC)nc(-c2ccccc2)n1`, in data set [2] (liver microsomes), the half-life at 5 min, 1 µM stood at 0.283 h. The Papp A→B at 10 µM in [3] amounted to 9.7 ×10⁻⁶ cm/s. For the same compound, in [8], the concentration in solution (solubility at 1 h) came to 43 µM (≈ 39.4 µg/mL). Also, in data set [4], the CC50 was at least 50000 nM. This compound also showed a 50% effective concentration (EC50) in the data set on Hepatitis C virus above 50000 nM. Moreover, the inhibition constant (Ki) is 210 nM on NS3 protease [5], 110 nM on NS3 protease [6], 53 nM at NS3 protease [7] and 24 nM in [1]. Also, the microsomal CLint at 5 min, 1 µM in the data set “in vitro” (liver microsomes) worked out at 80 µL/min/mg.
On to `C=CCCCS(=O)(=O)NC(=O)c1ccccc1NC(=O)C(NC(=O)[C@@H](NC(=O)OC(C)(C)C)C(C)(C)C)c1ccc(Oc2cc(OC)nc(-c3ccccc3)n2)c(C=C)c1` (mixture of isomers), for which the half-maximal cytotoxic concentration (CC50) in data set [4] is at least 50000 nM. In the data set on Hepatitis C virus, the response was half-maximal at 12500 nM (EC50).
On to `C=Cc1cc(C(NC(=O)OC(C)(C)C)C(=O)Nc2ccccc2C(=O)NS(=O)(=O)c2ccc(C(F)(F)F)cc2)ccc1Oc1cc(OC)nc(-c2ccccc2)n1` (configuration not stated), for which the half-life at 5 min, 1 µM in data set [2] (microsomes) is 1.47 h. Moreover, in data set [3], the Papp A→B at 10 µM is 4 ×10⁻⁶ cm/s. The compound also displayed a solubility at 1 h in data set [8] of 5 µM (≈ 4.02 µg/mL). In data set [1], this compound came in with a Ki of 240 nM. The same compound had a microsomal CLint at 5 min, 1 µM in the data set “in vitro” (microsomes) of 16 µL/min/mg.
Turning to `C=CCCCS(=O)(=O)NC(=O)c1ccccc1NC(=O)[C@@H](NC(=O)[C@@H](NC(=O)OC(C)(C)C)C(C)(C)C)c1ccc(Oc2cc(OC)nc(-c3ccccc3)n2)c(C=C)c1`, the affinity in [1], expressed as Ki, was 26 nM.

The Ki is the dissociation constant of the complex between target and ligand, obtained from inhibition or displacement. Low readings indicate a stronger hold on the target, high ones a looser hold on the target. Broadly, the half-life is how long it takes for the measured level to halve. High values mean slow decline, low ones rapid decline. The microsomal CLint is a measure of how fast metabolising enzymes remove a compound, apart from limits set by blood flow. Low values mean greater metabolic stability, high ones faster metabolism. One may read the Papp A→B as how fast a substance crosses the layer from the apical side. The term CC50 denotes the concentration that lowers cell viability or growth by half. High values mean lower toxicity to the cells, low ones greater toxicity to the cells. Broadly, the EC50 is the concentration at which the effect is half-maximal. Read a low EC50 as higher potency in that assay. Usually solubility stands for how much of the substance goes into solution per volume. Higher therefore signals a readily soluble substance.
